Measured values as given in the RNAGym collection of RNA variant scans (doi:10.1126/science.aae0568).
This sample holds only a part of the variants without activity.

B1: tRNA (parent)
chain: GUUCCGUUGGCGUAAUGGUAACGCGUCUCCCUCCUAAGGAGAAGACUGCGGGUUCGAGUCCCGUACGGAACG

Variants of: B1
Assay: yeast fitness relative to wild type (ratio to wild type); higher = fitter; tRNA-Arg(CCU), competitive growth, 37 C, YPD
Summary of the method: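 For this measurement, the tRNA-Arg(CCU) gene was varied by chemical synthesis at a 3% per-site mutation rate across 69 sites, and each variant was placed at the native genomic locus in Saccharomyces cerevisiae. The pooled strains went through a 24-hour competition in YPD at 37°C in six parallel replicates, with amplicons from start and end populations read by 100-nucleotide paired-end sequencing. Darwinian fitness relative to wild type followed from the change in each genotype's frequency. Genotypes needed ≥ 100 starting reads, and estimates < 0.5 were set to 0.5.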

Compared with GUUCCGUUGGGGUAAAGGUAGCGUGUCUCCCUCCUAAGGAGAAGACUGCGGGUUCGAGUCCCGUACGGAACG [C11G U16A A21G C24U], GUUCCGUUGGGGUAAUGGUAACGCGUCACCGUCCUAAAGAGAAGACUGAGGGUUCGAGUCCCGUACGGGACG [C11G U28A C31G G38A C49A A69G] is higher in yeast fitness: ≤ 0.5 for the first, 0.559 for the second.

GUUCCGUUGGGGUAAUGGUAACGCGUCCCCCUCCUAAGGAGAAGACUGCGGGUUCGAGUCCCGUACCGAACG [C11G U28C G67C] and GUUCCGUUGGGGUAACGGUAAUGCGUCUCCCUCCUAAGGAGAAGACUGCGGGUUUGAGUCCCGUACGUAACG [C11G U16C C22U C55U G68U] cannot be ordered by yeast fitness: ≤ 0.5 for the first, ≤ 0.5 for the second.

First: GUUCCGUUGGGGUAAUGGUAACGCGUCUCCCACCUAAGGAGAAGACUGCGGGUUCGAGUCCCGUACGAAACG [C11G U32A G68A]
Second: GUUCCGUUGGGGUAAUGGUAACGCGUCUCCCUCCUAAGGAGAAGACUGCGGGUUCGAGACACGUACGGAACG [C11G U59A C61A]
The yeast fitness of the first is higher: 0.746 for the first, ≤ 0.5 for the second.

Compared with GUUCCGUUGGUGUCAUGGUAACGCGUGUCCCUCCUAAGGAGAAGAGUGCGGGUUCGAGUCCCGUGCGGAACG [C11U A14C C27G C46G A65G], GUUCCGUUGGGGUAAAGGUAACGCGUCUCCCUCCUAAGGAGAAGACUGAGGGUUCGAGUCCCGUACGGAACG [C11G U16A C49A] is lower in yeast fitness: 0.52 for the first, ≤ 0.5 for the second.

Going from GUUCCGUUGGGGUAAGGGUAACGCGUCUCCCUCCUAACGAGAAGACUGCGGGUUCGAGUCCCGUACGGAACG [C11G U16G G38C] to GUUCCGUUGGGGUAAUGGAAAGGCGUCUCCCUCCUAAGGAGAAGACUGCGGGUUCGAGACCCGUACGGAACG [C11G U19A C22G U59A], the yeast fitness falls from 0.577 to ≤ 0.5.

Compared with GUUCCGUUGGGGUAAUGGUAACGCGUCUCCCGCCUAAGGAGAAGACUGCGGGUUCGCGUCCUGUACGGAACG [C11G U32G A57C C62U], GUUCCGUUGGGGUAAUGGUAACGCGUCUCCCUCCAAAGGAGAAGACUGCGGGUUCGAGUCCCCUACGGAACG [C11G U35A G63C] is lower in yeast fitness: 0.643 for the first, 0.602 for the second.

GUUCCGUUGGGGUAAAGGUAACGCGUCUCCCUCCUAAGGAGAAGACUCCGGGUUCGUGUCCCGUACGGAACG [C11G U16A G48C A57U] and GUUCCGUUGGGGUAAUGGUAACGCGUCGCCCUCCUAGGGAGAAGACUGCGGGUUCGAGUCCCGUACGGAACG [C11G U28G A37G] cannot be ordered by yeast fitness: ≤ 0.5 for the first, ≤ 0.5 for the second.

GUUCCGUUGGGGUAAUGGUAACGCGACUCCAUCCUAAGGAGAACACUGCGGGUUCGAGUCCAGUACGGAACG [C11G U26A C31A G44C C62A] and GUUCCGUUGGGGGAAUGGUAACGCGUCUCCCUCCUAAGGAGAAGACUGCGGGUUCGAGUCCCAUACGGAACG [C11G U13G G63A] cannot be ordered by yeast fitness: ≤ 0.5 for the first, ≤ 0.5 for the second.

GUUCCGUUGGGGUAAUGGUAACGCGUCUCCCUCCCAAGGAGAAGAUUGCGGGUUCGAGUCUCGUACGGAACG [C11G U35C C46U C61U] and GUUCCGUUGGGGUAAUGGUAACGCGUCCCCCUCUUAAGGAGAACACUGCCGGCUCGAGUCCCGUACGGAACG [C11G U28C C34U G44C G50C U53C] cannot be ordered by yeast fitness: ≤ 0.5 for the first, ≤ 0.5 for the second.

First: GUUCCGUUGGGGUAAUGGAAGCGCGUUUCCCUCCUAAGCAGAAGACUGCGGGUUCGAGUACCGUACGGAACG [C11G U19A A21G C27U G39C C60A]
Second: GUUCCGUUGGGGUAAAGGUAACGCGUCUCCCUCCUAAGGAGAAGACUGCGGGUUCGAGUCCCGUACAGAACG [C11G U16A G67A]
The yeast fitness of the first is lower: ≤ 0.5 for the first, 0.536 for the second.

GUUCCGUUGGGGUAAUGGUAACGCGUCUCCCUCCUAAGGAGAAGACAGCGGGUUCGAGUCCGGUAGGGAACG [C11G U47A C62G C66G] and GUUCCGUUGGUGUCAUGGUAACGCGUUUCCUUACUAAGGAGAAGACUGCGGGUUCGAGUCCCGUACCGAACG [C11U A14C C27U C31U C33A G67C] cannot be ordered by yeast fitness: ≤ 0.5 for the first, ≤ 0.5 for the second.

Compared with GUUCCGUUGGGGUAAUGGUAACGCGUCACCCUCCUAAGGAGAAGACUGCGGGUUCGAGUCCCGUAUGGAUCG [C11G U28A C66U A70U], GUUCCGUUGGGGUAAUGGUAACGCGUCUCCCGCCUAAGGAGAAGACUGCGGGUUCGCGUCCUGUAUGGAACG [C11G U32G A57C C62U C66U] is higher in yeast fitness: ≤ 0.5 for the first, 0.556 for the second.

Compared with GUUCCGUUGGGGUAAUGGCAACGCGUCUCCCUCGUAAGGAGAAGACUGCGGGUUCGAGUACCGUACCGAACG [C11G U19C C34G C60A G67C], GUUCCGUUGGGGUAAUGGUAACGCGUCUCCCGUCUAUGGAGAAGACUGCGGGUUCGAGUCCCGUGCGGAACG [C11G U32G C33U A37U A65G] is higher in yeast fitness: ≤ 0.5 for the first, 0.627 for the second.

First: GUUCCGUUGGGGUAAAGGUAACGCGUCUUCCUCCUAAGGAGAAGACUGCGGGUUCGAGUCCCGUACGGCACG [C11G U16A C29U A69C]
Second: GUUCCGUUGGGGUAAAGGUAACGCGUCUCACUCCUAAGGAGAAGACUGCGGGUUCGAGUCCCGUACGGCACG [C11G U16A C30A A69C]
The yeast fitness of the first is higher: 0.538 for the first, ≤ 0.5 for the second.

Compared with GUUCCGUUGGGGUAAUGGUAACGCGUCUCCCUCCUAAGGAGAAGACUGCGGGUUCGAGUCCCGCACGGAACG [C11G U64C], GUUCCGUUGGGGUAAUGGUAACGCGUCUCCCUCCUAAGGAGAAGACUGCGGGUUCGAGUCCCGAACGGAACG [C11G U64A] is higher in yeast fitness: 0.567 for the first, 0.623 for the second.

Going from GUUCCGUUGGGGUAAUGGUAACGCGUCACCCUCCUAAGGAGAAGACUGCGGGUUCGAGUCCAGUACGGAACG [C11G U28A C62A] to GUUCCGUUGGGGUAAUGGUAACGCGUCUCCCUCCUAAGGAGAAGACUGCGGGCUCGAGUCCCGUACGGAACG [C11G U53C], the yeast fitness rises from ≤ 0.5 to 0.584.

Going from GUUCCGUUGGGGUAAAGGUAACGCGUCUCACUCCUAAGGAGAAGACUGCGGGUUCGAGUCCCGUACGGAACG [C11G U16A C30A] to GUUCCGUUGGGGUAAAGGUAACGCGUCCUCCUCCUAAGAAGAAGACUGCGGGUUCGAGGCCCGAACGGAACG [C11G U16A U28C C29U G39A U59G U64A], the yeast fitness falls from 0.583 to ≤ 0.5.

Compared with GUUCCGUUGGGGUAAUGGUAACGCGUCUCCCCCCUAAGGUGAAGACUGCGGGUUCGAGUCCCGUACGGAACG [C11G U32C A40U], GUUCCGUUGGGGUAAUGGUAACGCGUCUCCCUCCUAAGGAGAAGACAGCGGGUUCGAGUCCCGUACAGAACG [C11G U47A G67A] is lower in yeast fitness: 0.662 for the first, 0.548 for the second.

In the case of GUUCCGUUGGUGUCAUGGUAAUGCGUCUCCCUCCUAAGGAGACGACUGCGGGUUCGAGUCCCGUACGGAACG [C11U A14C C22U A43C], the yeast fitness is reported as ≤ 0.5.
